Where two headings read alike, the source gives them in different places.
How the values were obtained:
[1] = ref Rees et al. (1980), cited from earlier work
[2] = test system: intracellular L. (L.) infantum chagasi amastigotes; assay: Activity against intracellular amastigotes in infected peritoneal macrophages; assay type: cell-based, Leishmania (Leishmania) infantum chagasi; details: ratio of IC50 promastigotes to amastigotes
Method in brief: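 For amastigotes, BALB/c peritoneal macrophages were plated on coverslips at 4 × 10⁵/well for 24 h. They were infected with hamster-spleen amastigotes at 10:1 for 24 h and washed. Compound was added for 5 days at 37 °C, 5% CO₂. Giemsa counts in 400 macrophages (untreated = 100%) gave a sigmoid-fit IC50, two experiments in duplicate.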

[3] = ref Chakravarti & Sem Gupta 1950, cited from earlier work
[4] = test system: L. (L.) infantum chagasi amastigotes; assay: Treatment of L.; assay type: in vivo, BALB/c mice; details: 50 mg Sb5+/kg/day i.p., four consecutive days
Method in brief: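 Female BALB/c mice (20-24 g) were infected i.v. by the retro-bulbar route with 1-2 x 10⁷ hamster-spleen amastigotes/150 µL. From day 7, groups of 4 received 50 mg Sb⁵⁺/kg/day i.p. for four consecutive days; controls received PBS. Mice were euthanised two weeks post-infection and liver and spleen were weighed. Amastigotes per 400 nuclei on Giemsa imprints × organ weight (g) gave Leishman-Donovan units.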

[5] = test system: L. (L.) infantum chagasi promastigotes; assay: L.; assay type: cell-based, Leishmania (Leishmania) infantum chagasi; details: evaluation of the IC50
Method in brief: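 Promastigotes (MHOM/BR/1972/LD; M-199 with 10% FBS, 0.25% haemin) were seeded at 1 × 10⁶ cells/well. Two-fold serial dilutions were applied for 24 h at 24 °C. MTT was added for 4 h at 24 °C, formazan was dissolved in 10% SDS for 18 h, and OD was read at 570 nm. Viability was normalised to untreated promastigotes (100%). IC50 came from a sigmoid dose-response fit, three experiments in duplicate.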

Molecule: O.O.O.O.O.O.O.O.O.O=C([O-])[C@@H]1[O][Sb](=[O])([O][Sb]2(=[O])[O][C@H]([C@H](O)CO)[C@H](O)[C@H](C(=O)[O-])[O]2)[O][C@H]([C@H](O)CO)[C@@H]1O.[Na+].[Na+].[Na+] (some centres unmarked) [sodium stibogluconate]
- excreted in the urine ([1]; administered intravenously, after 6 h): 96%
- excreted in the urine ([1]; intramuscular injection, after 6-8 h): 80-91%

Molecule: meglumine antimoniate [MA]
- fold more active against amastigotes than against promastigotes [2]: 680 fold
- time to complete elimination after administration ([3]; healthy individuals, renal excretion): 24 h
- antimony in the urine 36 h after drug administration ([3]; ill patients (VL), 36 h): traces of antimony were still observed in the urine
- parasite burden in the spleen, mean (SD) ([4]; untreated control 41.69 (8.60)): 32.17 (19.20) amastigotes per gram
- parasite burden in the liver, mean (SD) ([4]; untreated control 3,331 (1,745)): 2,696 (1,472) amastigotes per gram
- susceptibility of promastigotes [5]: not susceptible

Reference: PMC3970594 (Memórias do Instituto Oswaldo Cruz, 2013)
